Among the data in ChEMBL document CHEMBL5346963, “Innovative Strategy toward Mutant CFTR Rescue in Cystic Fibrosis: Design and Synthesis of Thiadiazole Inhibitors of the E3 Ligase RNF5” (J Med Chem, 2023) are Activity values, retold here.

Data set [1] deals with CFBE41o-. Description: Antiproliferative activity against human CFBE41o- cells harbouring CFTR F508del mutant/HS-YFP at 5 uM incubated for 48 hrs. It is filed as toxicity, cell-based. In a few lines:
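Cells plated at 5000/well and treated after 6 h with compound (5 μM) or DMSO. Cell-covered area was followed by the YFP signal over 48 h on a high-content imager. Means ± SEM, n = 6. Three independent experiments; ANOVA with Dunnett test.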

A short description of data set [2]: Aggregation property of the compound in PBS buffer at pH 7.5 by 1D 1H-NMR analysis. It is filed as physicochemical. The gist of the method:
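Solubility by 1H 1D NMR and aggregation by WaterLOGSY at 298 K in PBS pH 7.5 with 1 μM ZnCl2, 1 mM DTT, 10% D2O, 1% DMSO-d6. Theoretical concentrations 20, 50 and 100 μM, with 200 μM 4-trifluoromethyl benzoic acid as internal reference. WaterLOGSY: mixing time 1.7 s, relaxation delay 2 s, 256 scans.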

Data set [3] deals with CFBE41o-. As to the kind of experiment: Induction of autophagy in human CFBE41o- cells harbouring CFTR F508del mutant assessed as increase in number of autophagic vacuoles at 5 uM incubated for 24 hrs by confocal microscopy based analysis. It is filed as functional, cell-based. The gist of the method:
(§1)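 CFBE41o– F508del/HS-YFP cells (50,000/well) were treated 24 h with compound (5 μM), VX-809 (1 μM) or DMSO. SAR405 (2 μM) and torin1 (20 nM) were added near the end of incubation. Cells were then loaded with 50 μM MDC in PBS for 10 min at 37 °C, washed, and imaged. MDC spot number was normalized to control. n = 3; ANOVA with Dunnett test.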

Data set [4] concerns CFBE41o-. As to the kind of experiment: Induction of apoptosis in human CFBE41o- cells assessed as increase in apoptosis at 100 uM incubated for 24 hrs by Hoechst 33342 and propidium iodide staining based analysis. It is filed as toxicity, cell-based. The gist of the method:
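Cells were plated at 10,000/well and treated after 6 h with compound (5, 20, 100 μM), VX-809 (1 μM), MG132 (50 μM) or DMSO for 24 h. Hoechst 33342 counted total nuclei and propidium iodide counted apoptotic nuclei, by high-content imaging. Means ± SEM; ANOVA with Dunnett test.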

Data set [5] relates to Cystic fibrosis transmembrane conductance regulator (Homo sapiens), P13569 [F508del]. As to the kind of experiment: Corrector activity at CFTR F508del mutant in human CFBE41o- cells assessed as rescue of CFTR mutant at 10 uM incubated for 24 hrs in presence of VX-445 by Western blot analysis. It is filed as cell-based.
Chain of Cystic fibrosis transmembrane conductance regulator (Homo sapiens), P13569 [F508del] (P13569 as listed by the source): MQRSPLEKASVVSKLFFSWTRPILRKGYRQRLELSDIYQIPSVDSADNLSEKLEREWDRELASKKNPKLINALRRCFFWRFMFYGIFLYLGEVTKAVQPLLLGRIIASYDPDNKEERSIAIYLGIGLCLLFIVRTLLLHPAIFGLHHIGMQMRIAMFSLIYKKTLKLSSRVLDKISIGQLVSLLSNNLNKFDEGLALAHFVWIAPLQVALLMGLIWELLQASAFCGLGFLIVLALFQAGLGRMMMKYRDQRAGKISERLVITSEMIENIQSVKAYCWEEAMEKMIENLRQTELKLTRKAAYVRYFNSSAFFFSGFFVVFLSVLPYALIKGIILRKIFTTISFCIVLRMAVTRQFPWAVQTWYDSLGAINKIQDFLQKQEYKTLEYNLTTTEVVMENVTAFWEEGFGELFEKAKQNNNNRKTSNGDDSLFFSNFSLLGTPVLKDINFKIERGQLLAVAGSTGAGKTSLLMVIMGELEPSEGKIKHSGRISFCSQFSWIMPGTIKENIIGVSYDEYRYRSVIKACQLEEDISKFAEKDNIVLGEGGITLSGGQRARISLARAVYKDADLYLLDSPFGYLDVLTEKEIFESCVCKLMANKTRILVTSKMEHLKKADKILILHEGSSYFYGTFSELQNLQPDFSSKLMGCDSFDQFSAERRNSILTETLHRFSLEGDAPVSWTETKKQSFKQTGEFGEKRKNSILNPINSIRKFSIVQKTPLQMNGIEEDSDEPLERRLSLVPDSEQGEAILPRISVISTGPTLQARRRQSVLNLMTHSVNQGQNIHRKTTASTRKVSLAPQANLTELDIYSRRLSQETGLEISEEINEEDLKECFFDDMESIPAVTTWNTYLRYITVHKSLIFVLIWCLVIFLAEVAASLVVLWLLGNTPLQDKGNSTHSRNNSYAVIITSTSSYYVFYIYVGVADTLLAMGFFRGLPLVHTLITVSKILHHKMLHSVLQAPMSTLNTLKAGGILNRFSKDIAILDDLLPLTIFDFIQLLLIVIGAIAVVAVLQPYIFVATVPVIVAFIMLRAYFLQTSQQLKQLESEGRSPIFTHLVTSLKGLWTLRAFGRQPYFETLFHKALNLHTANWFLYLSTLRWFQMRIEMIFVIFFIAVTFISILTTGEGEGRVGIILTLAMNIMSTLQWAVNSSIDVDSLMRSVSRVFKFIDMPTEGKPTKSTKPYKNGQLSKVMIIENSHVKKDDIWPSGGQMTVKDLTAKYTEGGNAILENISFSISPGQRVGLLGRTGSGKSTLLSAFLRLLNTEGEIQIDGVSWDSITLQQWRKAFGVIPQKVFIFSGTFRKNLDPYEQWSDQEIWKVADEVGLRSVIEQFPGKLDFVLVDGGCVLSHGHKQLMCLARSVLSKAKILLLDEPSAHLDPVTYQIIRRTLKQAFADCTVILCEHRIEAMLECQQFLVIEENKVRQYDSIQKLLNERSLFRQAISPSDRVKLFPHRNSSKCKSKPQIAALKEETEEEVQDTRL
Data set [6] has the same test system. As to the kind of experiment: Corrector activity at CFTR F508del mutant in human CFBE41o- cells assessed as decrease in accumulation of ubiquitylated CFTR at 10 uM incubated for 24 hrs in presence of VX-445 by Western blot analysis. It is filed as cell-based. The gist of the method: (§2)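 Confluent CFBE41o– F508del cells were treated 24 h, with MG-132 (10 μM) or DMSO in the last 4 h. Lysate (600 μg protein) was immunoprecipitated with rabbit anti-CFTR (2 μg, 1 h RT) and protein A/G beads, then eluted reducing. Samples ran on 4–15% gradient SDS-PAGE and were western blotted. Bands were read by chemiluminescence, with densitometry of ubiquitylated CFTR.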
Background: In western blotting, separated proteins are transferred to a membrane and probed.

Data set [7] concerns CFBE41o-. As to the kind of experiment: Induction of autophagy in human CFBE41o- cells harbouring CFTR F508del mutant assessed as increase in number of autophagic vacuoles at 2 uM incubated for 3 hrs by confocal microscopy based analysis. It is filed as functional, cell-based. The gist of the method:
as §1

For data set [8], the system named is Cystic fibrosis transmembrane conductance regulator (Homo sapiens), P13569 [F508del]. Description: Corrector activity at CFTR F508del mutant in human CFBE41o- cells assessed as rescue of CFTR mutant at 3 uM incubated for 24 hrs in presence of VX-661 by Western blot analysis. It is filed as cell-based.
For data set [9] the test system is unchanged. Description: Corrector activity at CFTR F508del mutant in human CFBE41o- cells assessed as decrease in accumulation of ubiquitylated CFTR at 3 uM incubated for 24 hrs in presence of VX-661 by Western blot analysis. It is filed as cell-based. In a few lines:
as §2

SMILES strings stand for the structures. The source made the active and inactive calls. Unless noted, no cut-off for these calls is given here.

On to `Cc1ccc(Cn2c(C)ns/c2=N\C(=N\c2ccccc2)c2ccccc2)cc1`, for which the Activity result in [1] is “Non-Toxic”.

For `Cc1ns/c(=N\C(=N\c2ccccc2)c2ccccc2)n1Cc1cccc(Cl)c1`, in data set [1], the Activity entry is “Non-Toxic”. As to `Cc1ns/c(=N\C(=N\c2ccccc2)c2ccncc2)n1Cc1ccccc1`, the Activity entry in [2] is “Not Active”; in data set [1], “Non-Toxic”. Further, the outcome in data set [3] was inactive. In the case of `CNc1cccc(Cn2c(C)ns/c2=N\C(=N\c2ccccc2)c2ccccc2)c1`, the Activity entry in data set [1] is on record as “Non-Toxic”. Also, the outcome in [3] was Active. Turning to `Cc1ns/c(=N\C(=N\c2ccncc2)c2ccccc2)n1Cc1ccccc1`, the Activity result in data set [2] is listed as “Not Active”.

Turning to `Cc1ns/c(=N\C(=N\c2ccccc2)c2ccccc2)n1Cc1ccccc1N`, the Activity result in data set [2] is “Not Active”; in [1], “Non-Toxic”; in [4] it was “Toxic”. Consider `Cc1ns/c(=N\C(=N\c2ccccc2)c2ccccc2)n1Cc1ccc(F)cc1`, for which the Activity entry in [1] was “Non-Toxic”. In addition, in [3], the outcome was inactive. Regarding `Cc1ns/c(=N\c2ccccn2)n1Cc1ccccc1`, the Activity result in data set [2] is “Not Active”. In the case of `CCOc1cccc(Cn2c(C)ns/c2=N\C(=N\c2ccccc2)c2ccccc2)c1`, the Activity result in data set [1] is reported as “Non-Toxic”.

As to `CC(C)(CO)c1cc2cc(NC(=O)C3(c4ccc5c(c4)OC(F)(F)O5)CC3)c(F)cc2n1C[C@@H](O)CO`, the outcome in data set [5] and in data set [6] was Active. Consider `COc1ccccc1Cn1c(C)ns/c1=N\C(=N\c1ccccc1)c1ccccc1`, for which the Activity result in data set [1] is reported as “Non-Toxic”; in data set [4] it was “Toxic”. Consider `C[C@@H]1COCCN1c1cc(=O)n2c(n1)N(Cc1cncc(Cl)c1)[C@H](C(F)(F)F)CC2`, for which, in data set [7], the outcome was inactive.

For the compound `Cc1nn(C)cc1S(=O)(=O)NC(=O)c1ccc(-n2ccc(OCC(C)(C)C(F)(F)F)n2)nc1N1C[C@@H](C)CC1(C)C`, the outcome in data set [8] and in [9] was Active.
